According to publication PMC4718766 (Nature chemical biology, 2015):
Each block holds one molecule with its values, some of them ahead of it.

Experiments:
NCI-H1734 cells = assay: Cell viability; format: cell-based, human; conditions: NCI-H1734 versus A549, 48 hours
A549 cells = assay: Cell viability; format: cell-based; conditions: Homo sapiens, A549, 48 h
Summary of the method: (§1)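 Cells per 384-well: A549 1000 (RPMI), HeLa 1000 (DMEM), MCF-7 500 (DMEM), PC3 4000 (F12-K), NCI-H2122 1000 (RPMI), NCI-H1563 1500 (RPMI); all with 10% FBS. Test compound added 24 h after plating, 48 h exposure. Readout: 25% CellTiter-Glo in PBS, 10 min, luminescence, normalized to DMSO. Dose curves: mean of 8 replicates ± s.d.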

HeLa cells [1] = assay: Compound sensitivity testing; format: cell-based, human; conditions: for activity compared with (R)-DNMDP: cell viability, (R)-des-nitro analogues
Summary of the method: as §1

NCI-H1563 cells = assay: Compound sensitivity testing; format: cell-based; conditions: Homo sapiens, NCI-H1563, 48 h
Summary of the method: as §1

NCI-H2122 cells = assay: Compound sensitivity testing; format: cell-based; conditions: Homo sapiens, NCI-H2122, 48 h
Summary of the method: as §1

MCF7 cells = assay: Compound sensitivity testing; format: cell-based; conditions: Homo sapiens, MCF7, 48 h
Summary of the method: as §1

PC3 cells = assay: Compound sensitivity testing; format: cell-based; conditions: Homo sapiens, PC-3, 48 h
Summary of the method: as §1

[2] = tested on: 766 genomically characterized cancer cell lines; assay: Large-scale cell-line viability measurements; format: cell-based, human; conditions: of 766 cancer cell lines, 72 hours, 66.4 µM to 2 nM
Summary of the method: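 500 cells/well in 1536-well plates, each line in its preferred medium; overnight incubation. Test compound acoustically dispensed at 16 concentrations, 66.4 µM–2 nM, 2-fold steps, in duplicate. After 72 h, ATP measured by CellTiter-Glo, normalized to media-only and DMSO wells. Curves fit to 2- or 3-parameter sigmoids. Sensitivity metric: AUC of optimal 8-point curve by numeric integration.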

HeLa cells [3] = assay: Caspase activity; format: cell-based, human; conditions: 48 hours (caspase), 36 hours (PARP)
Summary of the method: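 HeLa cells (1000/well, 384-well) in growth medium with 10% FBS; test compound added 24 h after plating. Caspase: 48 h exposure, Caspase-Glo added, luminescence read. PARP: 36 h exposure to test compound or staurosporine; NP-40 lysis; immunoblot for PARP (1:1000) and actin (1:20,000), infrared imaging.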

[4] = tested on: PDE3A complex with V5-tagged SIRT7 and SLFN12; assay: PDE3A immunoprecipitation and V5 immunoblot; format: cell-based, human; conditions: HeLa, 10 µM, 4 hours, co-immunoprecipitation
Summary of the method: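 HeLa cells transfected with V5-tagged SIRT7, SLFN12 or GFP constructs. At 72 h, treated 4 h with 10 µM test compound or trequinsin. Lysis in ModRipa (1% NP-40, 50 mM Tris-HCl pH 7.8, 150 mM NaCl, 0.1% deoxycholate, 1 mM EDTA). 2 mg lysate with 1 µg anti-PDE3A overnight at 4 °C, then Protein A/G beads 1 h. LDS elution; immunoblots for V5 (1:5000) and PDE3A (1:1000).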

234 kinases = assay: Millipore KinaseProfiler panel; format: biochemical, human; conditions: 10 µM DNMDP
HeLa cells [5] = assay: Rescue of DNMDP induced cytotoxicity; format: cell-based, human; conditions: 48 hours; for rescue of DNMDP cytotoxicity: DNMDP in combination, dose response; for rank in bioactives screen for rescue of cell death induced by DNMDP: 20 µM compound with 30 nM DNMDP, 1600 compounds; for competition with DNMDP (rescue): up to 10 µM
Summary of the method: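 HeLa cells (1000/well, 384-well) in DMEM with 10% FBS and 1% Pen/Strep. 24 h after plating, 1600 bioactives added at 20 µM together with cytotoxic agent at 30 nM final; 48 h incubation. Follow-up combinations used indicated PDE3/pan-PDE inhibitor concentrations with single data points. CellTiter-Glo viability expressed as percentage of untreated DMSO control.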

PDE3A = PDE3A (Homo sapiens, UniProt Q14432); assay: Linker-affinity purification with DNMDP-2L resin and PDE3A immunoblot; format: binding; conditions: HeLa cell lysate, 10 µM competitor
Summary of the method: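 200 µg lysate incubated 4 h with resin-coupled linker analogue, competitor compounds added beforehand. Three washes in buffer with 10 µM compound. Bound protein resolved by SDS-PAGE; anti-PDE3A immunoblot (1:1000, overnight, 4 °C); infrared detection.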

PDE3 = conditions: read-out: PDE3 IC50; cited from earlier work

PDE3A, sequence (Q14432 whole entry): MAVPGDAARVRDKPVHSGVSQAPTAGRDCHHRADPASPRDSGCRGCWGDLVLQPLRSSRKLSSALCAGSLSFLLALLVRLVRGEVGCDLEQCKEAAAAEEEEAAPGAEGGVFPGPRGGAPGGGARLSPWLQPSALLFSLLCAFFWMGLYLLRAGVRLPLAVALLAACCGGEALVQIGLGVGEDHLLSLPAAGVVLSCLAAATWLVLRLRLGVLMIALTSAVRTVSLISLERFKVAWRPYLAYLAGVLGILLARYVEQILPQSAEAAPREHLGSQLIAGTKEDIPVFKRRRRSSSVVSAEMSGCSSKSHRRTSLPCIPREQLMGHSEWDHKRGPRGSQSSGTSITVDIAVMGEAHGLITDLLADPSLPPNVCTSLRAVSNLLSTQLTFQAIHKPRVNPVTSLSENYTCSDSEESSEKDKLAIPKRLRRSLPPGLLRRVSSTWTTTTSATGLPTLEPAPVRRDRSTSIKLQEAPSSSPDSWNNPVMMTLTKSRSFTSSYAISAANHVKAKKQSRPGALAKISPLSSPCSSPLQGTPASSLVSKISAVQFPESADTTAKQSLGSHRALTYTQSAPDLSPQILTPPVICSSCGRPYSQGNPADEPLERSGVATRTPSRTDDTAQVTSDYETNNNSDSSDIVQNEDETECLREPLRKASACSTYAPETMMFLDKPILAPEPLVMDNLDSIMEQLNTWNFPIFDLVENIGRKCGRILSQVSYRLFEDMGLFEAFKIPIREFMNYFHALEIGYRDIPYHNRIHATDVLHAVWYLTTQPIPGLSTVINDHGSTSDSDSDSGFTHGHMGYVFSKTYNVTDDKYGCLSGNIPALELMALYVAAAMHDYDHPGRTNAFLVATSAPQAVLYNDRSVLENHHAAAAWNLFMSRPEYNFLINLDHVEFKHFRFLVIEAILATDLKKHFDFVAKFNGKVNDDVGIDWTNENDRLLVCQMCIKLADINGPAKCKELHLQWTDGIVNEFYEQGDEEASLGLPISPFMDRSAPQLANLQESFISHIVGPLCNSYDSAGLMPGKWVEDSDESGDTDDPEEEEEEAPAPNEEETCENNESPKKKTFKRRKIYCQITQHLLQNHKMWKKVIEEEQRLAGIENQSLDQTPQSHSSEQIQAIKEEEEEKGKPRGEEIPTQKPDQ

- EC50 (A549 cells): > 1000 nM
- EC50 (HeLa cells [1]; Homo sapiens, HeLa, 48 h): 10 to 100 nM
- EC50 (NCI-H1563 cells): 10 to 100 nM
- EC50 (NCI-H2122 cells): 10 to 100 nM
- EC50 (MCF7 cells): > 1000 nM
- EC50 (PC3 cells): > 1000 nM
- kinase inhibition across 234 kinases (234 kinases): no kinase inhibition
SMILES: CCN(CC)c1ccc(C2=NNC(=O)CC2C)cc1[N+](=O)[O-] (stereo not shown) [DNMDP, 6-(4-(diethylamino)-3-nitrophenyl)-5-methyl-4,5-dihydropyridazin-3(2H)-one]
- selective toxicity in dose-response retest (NCI-H1734 cells): specifically toxic to the NCI-H1734 cell line
- EC70 concentration (HeLa cells [1]; HeLa, 48 hours): 30 nM
- number of cell lines sensitive with a robust Z-score lower than -4 [2]: 22 cell lines
- induction of apoptosis (caspase activity, PARP cleavage) (HeLa cells [3]): undergo apoptosis
- complex formation of V5-tagged SIRT7 and SLFN12 with PDE3A [4]: enhanced complex formation

SMILES: CCN(CCOCCOCCNC(=O)OC(C)(C)C)c1ccc(C2=NNC(=O)C[C@H]2C)cc1 [DNMDP-2L]
- rescue of DNMDP cytotoxicity (HeLa cells [5]): same DNMDP cytotoxicity rescue phenotype as non-cytotoxic PDE3 inhibitors

SMILES: CCN(CC)c1ccc(C2=NNC(=O)C[C@H]2C)cc1 [DNMDP-2]
- activity compared with (R)-DNMDP (HeLa cells [1]): tested similarly to (R)-DNMDP

SMILES: CCN(CC)c1ccc(C2=NNC(=O)CC2C)cc1 (stereo not shown) [DNMDP-3]
- activity compared with (R)-DNMDP (HeLa cells [1]): tested similarly to (R)-DNMDP

SMILES: CN(C(=O)CCCOc1ccc2[nH]c(=O)ccc2c1)C1CCCCC1 [cilostamide]
- rescue of DNMDP cytotoxicity (HeLa cells [5]): able to rescue DNMDP cytotoxicity in a dose-dependent manner

SMILES: O=C1CCc2cc(OCCCCc3nnnn3C3CCCCC3)ccc2N1 [cilostazol]
- rank in bioactives screen for rescue of cell death induced by DNMDP (HeLa cells [5]): three most potent compounds

SMILES: OCCN(CCO)c1nc(N2CCCCC2)c2nc(N(CCO)CCO)nc(N3CCCCC3)c2n1 [dipyridamole]
- competition with DNMDP (rescue) (HeLa cells [5]): not effective competitors

SMILES: CC(C)C(=O)c1c(C(C)C)nn2ccccc12 [idubilast]
- competition with DNMDP (rescue) (HeLa cells [5]): not effective competitors

SMILES: C[C@@H]1CC(=O)NN=C1c1ccc(NN=C(C#N)C#N)cc1 [levosimendan]
- rank in bioactives screen for rescue of cell death induced by DNMDP (HeLa cells [5]): three most potent compounds
- rescue of DNMDP cytotoxicity (HeLa cells [5]): able to rescue DNMDP cytotoxicity in a dose-dependent manner

SMILES: Cc1[nH]c(=O)c(C#N)cc1-c1ccncc1 [milrinone]
- rank in bioactives screen for rescue of cell death induced by DNMDP (HeLa cells [5]): three most potent compounds
- rescue of DNMDP cytotoxicity (HeLa cells [5]): able to rescue DNMDP cytotoxicity in a dose-dependent manner

SMILES: CCCc1nn(C)c2c(=O)[nH]c(-c3cc(S(=O)(=O)N4CCN(C)CC4)ccc3OCC)nc12 [sildenafil]
- competition with DNMDP (rescue) (HeLa cells [5]): not effective competitors

- blocking of PDE3A binding to the tethered linker analogue (PDE3A): blocked
SMILES: COc1cc2c(cc1OC)-c1c/c(=N\c3c(C)cc(C)cc3C)n(C)c(=O)n1CC2 [trequinsin]
- effect on HeLa cell viability (HeLa cells [1]; HeLa, up to 10 µM, 48 hours): did not affect HeLa cell viability in any detectable way
- IC50 (PDE3): 0.25 nM

SMILES: CCCc1nc(C)c2c(=O)[nH]c(-c3cc(S(=O)(=O)N4CCN(CC)CC4)ccc3OCC)nn12 [vardenafil]
- competition with DNMDP (rescue) (HeLa cells [5]): not effective competitors
